Results taken from PMC5889851 (ACS chemical biology, 2018).

How the values were obtained:
[1] = test system: HEK293 cells overexpressing SIRT2; experiment: Cellular NAD+ measurement; format: cell-based, human; settings: 40 nM, 6 h, vs control cells
Method in brief: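 SIRT2-overexpressing HEK293 cells got 0 or 40 nM NAMPT inhibitor for 6 h, then were harvested, rinsed and resuspended in fresh medium. Pellets were extracted with ice-cold 7% perchloric acid through three vortex (30 s) and ice sonication (5 min) cycles. Extracts were centrifuged 3 min at RT, and supernatant was neutralised to pH 7 with NaOH and phosphate buffer. NAD⁺ was quantified by cycling assay.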

[2] = molecular target: T1, SIRT2 in SIRT2 overexpressing HEK293 cells (Homo sapiens, UniProt Q8IXJ6); experiment: In situ labeling of SIRT2 with activity-based probe; format: cell-based; settings: cells treated with FK866 6 h, then 10 μM probe 1; compared to control cells
T1 sequence (Q8IXJ6 1-389): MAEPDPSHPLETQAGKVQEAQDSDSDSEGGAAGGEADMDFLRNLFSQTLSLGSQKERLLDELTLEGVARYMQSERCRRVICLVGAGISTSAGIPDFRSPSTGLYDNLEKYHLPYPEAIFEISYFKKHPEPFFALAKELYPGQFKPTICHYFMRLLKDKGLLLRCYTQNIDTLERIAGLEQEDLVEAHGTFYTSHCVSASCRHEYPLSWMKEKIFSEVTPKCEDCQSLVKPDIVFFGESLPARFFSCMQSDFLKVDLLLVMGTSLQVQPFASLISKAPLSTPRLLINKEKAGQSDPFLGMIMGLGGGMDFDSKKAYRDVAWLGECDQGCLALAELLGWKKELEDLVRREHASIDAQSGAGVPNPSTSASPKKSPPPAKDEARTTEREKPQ
Method in brief: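 SIRT2-overexpressing HEK293 cells were treated with or without NAMPT inhibitor for 6 h, rinsed three times, and given fresh medium with 10 μM probe. Live cells were irradiated at 365 nm on ice for 1 h, then harvested and lysed. Lysate was click-conjugated to azide-fluor 545, resolved by SDS-PAGE and scanned for fluorescence. SIRT2 protein level was checked by Western blot.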

[3] = test system: HEK293 cells; experiment: Viability testing using trypan blue; format: cell-based, human; settings: 40 nM, 6 h
Method in brief: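 HEK293 cells received 0 or 40 nM NAMPT inhibitor for 6 h, then were harvested, rinsed and resuspended in fresh medium. An aliquot of the suspension was scored for viability by trypan blue exclusion.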

- in situ labeling intensity of SIRT2 by probe 1 [2]: decreased labeling intensity
Compound: O=C(/C=C/c1cccnc1)NCCCCC1CCN(C(=O)c2ccccc2)CC1 [FK866]
- NAD+ depletion [1]: 60%
- loss of viability [3]: negligible loss of viability
